Bioassay records (PubChem BioAssay)
Ecoli tolC – growth inhibitors of E. coli tolC mutant, primary screen, strain BW25113 ΔtolC::kan, 384-well; OD615; growth inhibition, % at 10 µM (by protocol); 65,000 compounds, 2.2% hits; AID 573, 2007;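 active = growth inhibition at or above a cutoff equal to the mean over every tested compound plus 3 SD, cut at about 60% in these data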;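 also: growth measured after 20 h incubation at 37 °C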
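test system = E. coli BW25113 ΔtolC::kan bacteria | medium = LB with kanamycin 50 µg/mL | signal = OD at 615 nm | schedule = 37 °C, 20 h exposure | evaluation = % inhibition of E. coli growth | compound dosing = one dose of 10 µM final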
PostGolgi ctrl – growth inhibition of yeast control strain, primary screen, counter-screen for post-Golgi transport modulator project. inhibition, % at 10 µM. efflux-deficient yeast background strain, growth absorbance A615, 16 h. 98,000 compounds, 5% hits
Ecoli WT expand – growth inhibitors of wild-type E. coli, primary screen, strain BW25113, expanded library, OD600; 98,000 compounds, 0.15% hits; OD600 absorbance; growth inhibition, % at 100 µM; AID 710, 2007;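 active = growth inhibition above about 50% at one test dose, limit read from the data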;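 also: growth measured after 20 h incubation at 37 °C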
PLAP activator – PLAP enzyme activators, biochemical, luminescence, HTS; activation fold at 20 µM; purified PLAP enzyme, luminescent substrate read-out; hits give high values; 96,000 compounds, 1.2% hits; in the data active = activation fold above about 2
Target sequence (P05187 whole entry, looked up): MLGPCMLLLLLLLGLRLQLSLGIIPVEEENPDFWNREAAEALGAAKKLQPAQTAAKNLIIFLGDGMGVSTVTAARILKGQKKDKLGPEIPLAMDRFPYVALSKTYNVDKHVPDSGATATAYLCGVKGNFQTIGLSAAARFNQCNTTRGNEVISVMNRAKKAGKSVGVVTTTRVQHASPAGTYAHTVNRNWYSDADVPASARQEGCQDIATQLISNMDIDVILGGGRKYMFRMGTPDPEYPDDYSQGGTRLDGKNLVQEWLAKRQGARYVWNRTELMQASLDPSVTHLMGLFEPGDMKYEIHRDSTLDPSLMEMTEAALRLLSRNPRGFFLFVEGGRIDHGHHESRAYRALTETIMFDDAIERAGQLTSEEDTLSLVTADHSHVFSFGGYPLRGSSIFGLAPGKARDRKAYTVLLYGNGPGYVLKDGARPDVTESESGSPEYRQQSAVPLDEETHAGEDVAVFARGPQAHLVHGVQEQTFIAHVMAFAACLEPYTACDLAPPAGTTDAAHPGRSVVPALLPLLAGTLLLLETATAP
PostGolgi yeast – phenotypic screen on post-Golgi transport, primary screen; post-Golgi transport phenotypic cell assay; 98,000 compounds, 0.9% hits; inhibition, % at 10 µM;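 also: yeast cells grown in 1536-well plates; yeast grown about 18 h at 30C before absorbance read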
HePTP inh – inhibitors of human HePTP phosphatase, primary screen, biochemical, absorbance, leukemia target. 110,000 compounds, 0.64% hits. inhibition, % at 20 µM. Tyrosine-protein phosphatase non-receptor type 7 (Homo sapiens), P35236. recombinant HePTP phosphatase activity, OD absorbance; in the data active = inhibition above about 50%;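 also: plate controls were vehicle for no effect and reference inhibitor for full effect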
Numbers without * were called inactive. Shown are actives, neighbours in structure and some others; about 5.5% of the full set was active somewhere. Rule as the data show it, unless noted: active = inhibition above about 30%; inactive = the rest.

What do the screens show for `CCCN1C(=O)/C(=C2\SC(=S)N(CCC(=O)O)C2=O)c2ccccc21`?
HePTP inh: 1

What do the screens show for `COc1ccc(S(=O)(=O)N2CCCN(Cc3cccc(F)c3)CC2)cc1`?
Ecoli tolC: 14; PostGolgi ctrl: 45*; Ecoli WT expand: 6; PLAP activator: 1.1; PostGolgi yeast: 2; HePTP inh: -4

What do the screens show for `c1ccc2[nH]c(CSc3nnc(-c4ccncc4)o3)nc2c1`?
Ecoli tolC: 14; PostGolgi ctrl: 12; Ecoli WT expand: 5; PLAP activator: 2.2*; PostGolgi yeast: 1; HePTP inh: 1

What do the screens show for `CC(=O)c1c(C)[nH]c(C(=O)CSc2nc3ccc(C)cc3[nH]2)c1C`?
PostGolgi ctrl: 35*; Ecoli WT expand: -9; PLAP activator: 1.7; PostGolgi yeast: 8

Results for O=C(Nc1cccc(C(F)(F)F)c1)c1ccco1 ?
Ecoli tolC: 14; PostGolgi ctrl: 6; Ecoli WT expand: 2; PLAP activator: 1; PostGolgi yeast: -2; HePTP inh: 9

What do the screens show for `O=C(Nc1cccc(Br)c1)C1C2CC/C=C\CCC21` (stereo unspecified)?
HePTP inh: 8

How did CCCN=C(C)c1c(-c2ccccc2)[nH]n(-c2nc3ccccc3s2)c1=O do in these assays?
PostGolgi ctrl: 32*; Ecoli WT expand: -14; PLAP activator: 0.8; PostGolgi yeast: -2

What do the screens show for `CCc1ccccc1NS(=O)(=O)c1ccc(OC)c(OC)c1`?
HePTP inh: 4

Results for CC(C(=O)Nc1ccc(NC(=O)c2ccco2)cc1)(c1ccccc1)c1ccccc1 ?
HePTP inh: -6

How did O=C(Cc1cccs1)NCc1cccs1 do in these assays?
Ecoli tolC: -8; PostGolgi ctrl: 10; Ecoli WT expand: 9; PLAP activator: 0.8; PostGolgi yeast: 1; HePTP inh: 3

Results for COc1cc(C=Nc2ccc(N=Cc3cc(Br)c(O)c(OC)c3)cc2)cc(Br)c1O ?
HePTP inh: -22

Results for COC(=O)c1cc2sc(Cl)cc2n1CC(=O)NCC1CCCO1 (stereo unspecified) ?
PostGolgi ctrl: 36*; Ecoli WT expand: 6; PLAP activator: 1; PostGolgi yeast: 6

Results for CCCCOc1ccc(C(=O)NCCc2ccc(Cl)cc2)cc1 ?
HePTP inh: -10

Results for Cc1ccc(NC(=O)C(=O)NCc2ccc3c(c2)OCO3)cc1 ?
HePTP inh: -13

What do the screens show for `O=C(N/N=C/c1ccccc1F)C(=O)N1CCCC1`?
HePTP inh: -5

Results for COc1ccccc1N1CCN(c2nc(C)nc3c2oc2ccccc23)CC1 ?
Ecoli tolC: 97*; PostGolgi ctrl: 29; Ecoli WT expand: -3; PLAP activator: 1.4; PostGolgi yeast: 9; HePTP inh: 3

What do the screens show for `O=C(COc1ccccc1[N+](=O)[O-])N/N=C/c1cc(O)c(Br)cc1Br`?
HePTP inh: 9

Results for COc1cc(OC)cc(C(=O)NCCC2=CCCCC2)c1 ?
HePTP inh: 4

What do the screens show for `CCOc1ccccc1N(CC(=O)Nc1ccccc1CC)S(=O)(=O)c1ccccc1`?
HePTP inh: 7

What do the screens show for `COc1ccccc1-c1cc(C(=O)NCc2ccc(F)cc2)no1`?
Ecoli tolC: 92*; PostGolgi ctrl: 59*; Ecoli WT expand: -10; PLAP activator: 0.8; PostGolgi yeast: 4; HePTP inh: 11

How did COc1ccc(Cn2c(-c3ccco3)nc3oc4cc(OC)ccc4c(=O)c3c2=O)cc1 do in these assays?
Ecoli tolC: 86*; PostGolgi ctrl: 13; Ecoli WT expand: -23; PLAP activator: 0.9; PostGolgi yeast: 3; HePTP inh: 2

Results for O=C1/C(=C\c2cccnc2)SC(=S)N1c1cccc(C(F)(F)F)c1 ?
HePTP inh: -6

Results for O=C(CCC(=O)OCC(=O)c1ccc(Cl)cc1Cl)Nc1cccc2cccnc12 ?
PostGolgi ctrl: 38*; Ecoli WT expand: 4; PLAP activator: 0.9; PostGolgi yeast: 2

What do the screens show for `CC(=O)Nc1ccc(Nc2ncnc3c2cnn3-c2ccc(C)cc2C)cc1`?
PostGolgi ctrl: -2; Ecoli WT expand: -9; PLAP activator: 2*; PostGolgi yeast: 2

How did CC(C)CCN=Cc1c(O)n(-c2ccccc2)c(=O)c2ccccc12 do in these assays?
PostGolgi ctrl: 39*; Ecoli WT expand: -4; PLAP activator: 0.8; PostGolgi yeast: 6

How did Cc1nn(C(C)C(=O)NNC(=S)Nc2ccc(Cl)cc2)c(C)c1[N+](=O)[O-] (stereo unspecified) do in these assays?
PostGolgi ctrl: -3; Ecoli WT expand: 6; PLAP activator: 2.4*; PostGolgi yeast: -2

Results for O=C(O)c1ccc(S(=O)(=O)c2ccc3c(c2)C(=O)N(c2ccc(O)c(C(=O)O)c2)C3=O)cc1 ?
HePTP inh: 0

How did CCCC(c1nnnn1C1CCCCC1)N1CCN(c2ncccn2)CC1 (stereo unspecified) do in these assays?
Ecoli tolC: 3; PostGolgi ctrl: 37*; Ecoli WT expand: -6; PLAP activator: 1.5; PostGolgi yeast: 1; HePTP inh: 5

How did O=C(O)CN1C(=O)/C(=C2\SC(=S)NC2=O)c2ccccc21 do in these assays?
HePTP inh: -9

Results for Cc1ccc(NC(=S)NNC(=O)c2cn(C)nc2C)cc1 ?
PostGolgi ctrl: -2; Ecoli WT expand: 30; PLAP activator: 2.3*; PostGolgi yeast: 0

What do the screens show for `Clc1ccc(-c2nc(-c3cccnc3)no2)c(Cl)c1`?
HePTP inh: 5

How did CCOc1cc(-c2nnc(-c3ccc(Br)o3)o2)cc(OCC)c1OCC do in these assays?
HePTP inh: 11
